Calls of active or inactive are those of the source.
Legend:
Mus musculus [1] = species: Mus musculus; assay: Neuroprotective activity against kainate-induced cell death in mouse primary motor neurons by cell counting method; type: functional
Cortical neurone [2] = assay: Neuroprotective activity against kainate-induced cell death in mouse primary cortical neurons by caspase activation method; type: functional, cell-based
Cortical neurone [3] = assay: Neuroprotective activity against kainate-induced cell damage in mouse primary cortical neurons assessed as reduction in kainate-induced neurofilament loss by measuring increase in MAPK level at 1 uM pretreated followed by kainate challenge measured after 18 hrs by fluorescence assay; type: functional, cell-based; details: in the assay text read “MAP2” for “MAPK”
In short: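 Mouse primary cortical neurons cultured as previously described; dendritic processes stained with anti-MAP2 antibody. Cell-profile perimeter measured by image analysis, each condition normalized to kainate-only.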

Mus musculus [4] = species: Mus musculus; assay: Neuroprotective activity against kainate-induced cell death in mouse primary motor neurons by caspase activation method; type: functional
Cortical neurone [5] = assay: Neuroprotective activity against kainate-induced cell death in mouse primary cortical neurons by cell counting method; type: functional, cell-based
Mus musculus [6] = species: Mus musculus; assay: Neuroprotective activity against kainate-induced cell death in mouse primary motor neurons by MTT assay; type: functional
Cortical neurone [7] = assay: Neuroprotective activity against kainate-induced cell death in mouse primary cortical neurons by MTT assay; type: functional, cell-based
Cortical neurone [8] = assay: Neuroprotective activity against kainate-induced cell damage in mouse primary cortical neurons assessed as reversal of kainate-induced reduction in calcium flux by fura-2-AM dye based fluorescence assay; type: functional
In short: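 Mouse primary cortical neurons loaded with fura-2AM for 45 min, washed, then depolarized with 10 mM KCl to drive Ca2+ entry through voltage-gated calcium channels. Flux read on a plate-based system.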

Mus musculus [9] = species: Mus musculus; assay: Neuroprotective activity against kainate-induced cell damage in mouse primary motor neurons assessed as reversal of kainate-induced neuronal length preceding cell death at 500 nM by fluorescence assay; type: functional
In short: (§1)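 Mouse primary motor neurons, fixed after treatment and stained with SMI-32 for neurofilaments, then fluorescently imaged. Sholl analysis counted process intersections at each 100 μm radius from the cell centre. Ten cells per condition, three independent experiments, data pooled.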

Cortical neurone [10] = assay: Toxicity in mouse primary cortical neurons assessed as MAP2 loss by fluorescence assay; type: cell-based
In short: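 MAP2 immunostaining of dendritic processes in mouse primary cortical neurons, with cell-profile perimeter measured by image analysis.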

Mus musculus [11] = species: Mus musculus; assay: Neuroprotective activity against kainate-induced cell damage in mouse primary motor neurons assessed as reversal of kainate-induced neuronal length preceding cell death by fluorescence assay; type: functional; in short: as §1
Rattus norvegicus = assay: Protection against glutamate-induced seizures in ip dosed Sprague-Dawley rat pretreated for 30 mins followed by glutamate challenge and measured for 30 mins; type: functional
Mus musculus [12] = species: Mus musculus; assay: Neuroprotective activity against kainate-induced cell damage in mouse primary motor neurons assessed as reversal of kainate-induced neuronal length preceding cell death at […] by fluorescence assay; type: functional; in short: as §1

N=c1sc2cc(OC(F)(F)F)ccc2n1CCn1cc(-c2ccncc2)nn1
Activity (Mus musculus [1]): inactive | Activity (Cortical neurone [2]): inactive | Activity (Cortical neurone [3]): Active | Activity (Mus musculus [4]): inactive | Activity (Cortical neurone [5]): inactive | Activity (Mus musculus [6]): inactive | Activity (Cortical neurone [7]): inactive | Activity (Cortical neurone [8]): Active | Activity (Mus musculus [9]): Active

COC(=O)c1ccc(-c2cn(CCn3c(=N)sc4cc(OC(F)(F)F)ccc43)nn2)cc1
Activity (Mus musculus [1]): inactive | Activity (Cortical neurone [2]): inactive | Activity (Cortical neurone [3]): inactive | Activity (Mus musculus [4]): inactive | Activity (Cortical neurone [5]): inactive | Activity (Mus musculus [6]): inactive | Activity (Cortical neurone [7]): inactive | Activity (Cortical neurone [8]): Active | Activity (Cortical neurone [10]): Toxic

N=c1sc2cc(OC(F)(F)F)ccc2n1CCn1cc(-c2ccccc2)nn1
Activity (Mus musculus [1]): inactive | Activity (Cortical neurone [2]): inactive | Activity (Cortical neurone [3]): inactive | Activity (Mus musculus [4]): inactive | Activity (Cortical neurone [5]): inactive | Activity (Mus musculus [6]): inactive | Activity (Cortical neurone [7]): inactive | Activity (Mus musculus [11]): inactive | Activity (Cortical neurone [8]): Active

N=c1sc2cc(OC(F)(F)F)ccc2n1CCN1CCN(c2ccccc2)CC1
ED50 (Rattus norvegicus): 3.5 mg/kg

Nc1nc2ccc(OC(F)(F)F)cc2s1 [RILUZOLE]
Activity (Mus musculus [1]): inactive | Activity (Mus musculus [12]): Active | Activity (Cortical neurone [2]): inactive | Activity (Cortical neurone [3]): inactive | ED50 (Rattus norvegicus): 3.2 mg/kg | Activity (Mus musculus [4]): inactive | Activity (Cortical neurone [5]): inactive | Activity (Mus musculus [6]): inactive | Activity (Cortical neurone [7]): inactive

N=c1sc2cc(OC(F)(F)F)ccc2n1CCN1CCC(c2ccccc2)CC1
ED50 (Rattus norvegicus): 3 mg/kg

Source: ChEMBL document CHEMBL4145631, “Riluzole-Triazole Hybrids as Novel Chemical Probes for Neuroprotection in Amyotrophic Lateral Sclerosis” (ACS Med Chem Lett, 2018)
